Laboratory results: ChEMBL document CHEMBL1926579, “N-Aryl-2-phenyl-2,3-dihydro-imidazo[1,2-b]pyrazole-1-carboxamides 7-substituted strongly inhibiting both fMLP-OMe- and IL-8-induced human neutrophil chemotaxis” (Eur J Med Chem, 2012)
Activity calls are given as the source filed them. No cut-off for these calls is given here.

Tests used:
[1] = Antiinflammatory activity in human neutrophils assessed as inhibition of fMLP-OMe-induced chemotaxis preincubated for 10 mins; type: functional, cell-based; details: Neutrophil
Outline: (§1)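 Neutrophils from healthy donors' blood, isolated by dextran sedimentation, Ficoll–Paque centrifugation and hypotonic red-cell lysis, held in KRPG pH 7.4 at room temperature. Cells preincubated with compound 10 min. 48-well microchemotaxis chamber; compound in the upper compartment at 10^-12 to 10^-6 M in KRPG with 1 mg/mL BSA. Attractant in the lower compartment: fMLP-OMe 10 nM or CXCL8/IL8 1 nM.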

[2] = Antiinflammatory activity in human neutrophils assessed as inhibition of IL8-induced chemotaxis preincubated for 10 mins; type: functional, cell-based; details: Neutrophil; outline: as §1
[3] = species: Homo sapiens; assay: Induction of Akt phosphorylation in fMLP-OMe-stimulated human neutrophils
[4] = species: Homo sapiens; assay: Induction of Akt phosphorylation in IL8-stimulated human neutrophils

SMILES | IC50 [1] [nM] | IC50 [2] [nM] | Activity [3] | Activity [4]
O=C(Nc1cccc2ccccc12)N1c2ccnn2CC1c1ccccc1 (stereo not drawn) | > 1000 | > 1000 | – | –
O=C(NC1CC1)c1cnn2c1N(C(=O)Nc1cccc(F)c1)C(c1ccccc1)C2 (stereo not drawn) | 138 | > 1000 | – | –
O=C(NC1CC1)c1cnn2c1N(C(=O)Nc1ccccc1)C(c1ccccc1)C2 (stereo not drawn) | 123 | 13.2 | – | –
CCOC(=O)c1cnn2c1N(C(=O)Nc1ccc(F)cc1)C(c1ccccc1)C2 (stereo not drawn) | 10.3 | > 1000 | – | –
O=C(Nc1ccc(F)cc1)N1c2ccnn2CC1c1ccccc1 (stereo not drawn) | 95 | > 1000 | – | –
CCOC(=O)c1cnn2c1N(C(=O)Nc1cccc3ccccc13)C(c1ccccc1)C2 (stereo not drawn) | 13.8 | 206 | – | –
NC(=O)c1cnn2c1N(C(=O)Nc1ccc(F)cc1)C(c1ccccc1)C2 (stereo not drawn) | 11.4 | 484 | – | –
CCOC(=O)c1cnn2c1N(C(=O)Nc1cccc(F)c1)C(c1ccccc1)C2 (stereo not drawn) | 9.2 | 111 | – | –
O=C(Nc1cccc(F)c1)N1c2ccnn2CC1c1ccccc1 (stereo not drawn) | 12.1 | > 1000 | – | –
O=C(Nc1ccccc1F)N1c2ccnn2CC1c1ccccc1 (stereo not drawn) | 5.4 | > 1000 | – | –
NC(=O)c1cnn2c1N(C(=O)Nc1cccc3ccccc13)C(c1ccccc1)C2 (stereo not drawn) | 110 | > 1000 | – | –
O=C(Nc1ccccc1)N1c2ccnn2CC1c1ccccc1 (stereo not drawn) | 4.8 | > 1000 | – | –
O=C(c1cnn2c1N(C(=O)Nc1cccc(F)c1)C(c1ccccc1)C2)N1CCCCC1 (stereo not drawn) | 5.5 | 1.2 | – | –
NC(=O)c1cnn2c1N(C(=O)Nc1ccccc1F)C(c1ccccc1)C2 (stereo not drawn) | > 1000 | 6.2 | – | –
CCOC(=O)c1cnn2c1N(C(=O)Nc1ccccc1F)C(c1ccccc1)C2 (stereo not drawn) | 116 | 7.5 | – | –
CCOC(=O)c1cnn2c1N(C(=O)Nc1ccccc1)C(c1ccccc1)C2 (stereo not drawn) | 98 | > 1000 | – | –
O=C(c1cnn2c1N(C(=O)Nc1ccccc1)C(c1ccccc1)C2)N1CCCCC1 (stereo not drawn) | 980 | > 1000 | – | –
NC(=O)c1cnn2c1N(C(=O)Nc1cccc(F)c1)C(c1ccccc1)C2 (stereo not drawn) | 3.9 | 1.2 | inactive | inactive
